Consider four compounds from ChEMBL document CHEMBL4251567 (Eur J Med Chem, 2018).

Assay [1] relates to U-937. Kind of assay: Cytotoxicity against human U937 cells assessed as cell viability at 1.6 x 10^-5 M after 44 hrs by MTT assay relative to control. The class given is functional. The settings on record: U-937, 44 h, read-out: Activity. A general note: Tetrazolium dyes change colour on reduction, which living cells bring about.
Assay [2] addresses Histone deacetylase 1 (Homo sapiens) (UniProt Q13547). Briefly: Inhibition of HDAC1 in human HeLa-S3 cell lysates assessed as remaining activity at 4 x 10^-5 M preincubated for 15 mins followed by HDAC-Glo substrate addition measured after 30 to 40 mins by […] relative to control. In outline:
(§1)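 HDAC1 was captured from HeLa-S3 lysate (100 μg/mL) onto wells precoated with anti-HDAC1 antibody (10 μg/mL, carbonate buffer pH 9.4) and milk-blocked, 1 h at 4 °C, then washed. Inhibitor in DMSO was added in HDAC-Glo buffer for 15 min at room temperature. HDAC-Glo reagent was added and luminescence read after 30-40 min. Concentrations are final. No-antibody background subtracted; % of DMSO control.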

The test system of assay [3] is U-937. Kind of assay: Cytotoxicity against human U937 cells assessed as cell viability at 3.2 x 10^-5 M after 44 hrs by MTT assay relative to control. Type of assay: functional. To be noted: U-937, 44 h, read-out: Activity.
The target in assay [4] is Histone deacetylase 1 (Homo sapiens) (UniProt Q13547). Briefly: Inhibition of HDAC1 in human HeLa-S3 cell lysates assessed as remaining activity at 8 x 10^-5 M preincubated for 15 mins followed by HDAC-Glo substrate addition measured after 30 to 40 mins by […] relative to control.
Chain of Histone deacetylase 1 (Homo sapiens) (Q13547 whole entry): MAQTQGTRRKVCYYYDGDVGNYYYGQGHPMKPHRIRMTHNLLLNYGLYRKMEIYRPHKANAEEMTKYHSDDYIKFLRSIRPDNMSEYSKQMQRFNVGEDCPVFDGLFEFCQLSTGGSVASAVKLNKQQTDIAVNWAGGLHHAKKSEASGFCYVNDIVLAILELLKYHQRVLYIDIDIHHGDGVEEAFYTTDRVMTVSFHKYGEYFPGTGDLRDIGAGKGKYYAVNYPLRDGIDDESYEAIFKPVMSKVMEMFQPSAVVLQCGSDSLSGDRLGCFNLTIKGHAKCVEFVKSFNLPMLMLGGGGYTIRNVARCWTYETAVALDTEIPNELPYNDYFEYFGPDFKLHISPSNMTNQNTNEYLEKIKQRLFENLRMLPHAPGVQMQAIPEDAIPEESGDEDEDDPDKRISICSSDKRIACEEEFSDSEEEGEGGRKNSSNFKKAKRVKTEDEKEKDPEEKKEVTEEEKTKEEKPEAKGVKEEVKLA
In assay [5] the target is T1, Histone deacetylase (Homo sapiens) (UniProt Q13547+O15379+Q9UBN7+Q92769+Q9UQL6+Q8WUI4+Q9BY41+Q96DB2+P56524+Q9UKV0+Q969S8). Briefly: Inhibition of HDAC in human HeLa-S3 cell lysates assessed as residual activity at 2 x 10^-4 M preincubated for 15 mins followed by HDAC-Glo substrate addition measured after 35 mins by fluorimetric method relative to control. Type of assay: protein assay. The method in brief: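 Lysate (1 μg total protein) in HDAC-Glo buffer was preincubated with inhibitor in DMSO for 15 min at room temperature. HDAC-Glo substrate/developer reagent was added and luminescence read after 35 min. Concentrations are final. Signal corrected for a no-lysate blank; % of DMSO control.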

In assay [6] the target is Histone deacetylase 2 (Homo sapiens) (UniProt Q92769). Kind of assay: Inhibition of HDAC2 in human HeLa-S3 cell lysates assessed as remaining activity at 2 x 10^-5 M preincubated for 15 mins followed by HDAC-Glo substrate addition measured after 30 to 40 mins by fluorimetric method relative to control. The method in brief:
(§2)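 Same antibody-capture format as the other class I isoforms. HeLa-S3 lysate added at 100 μg/mL for HDAC1 and HDAC2, 1 h at 4 °C, then washed. Inhibitor in DMSO preincubated 15 min at RT; HDAC-Glo reagent added and luminescence read after 30-40 min. Concentrations are final. Signal corrected against a well without antibody; activity expressed as % of DMSO control.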

Assay [7] shares this target. Kind of assay: Inhibition of HDAC2 in human HeLa-S3 cell lysates assessed as remaining activity at 8 x 10^-5 M preincubated for 15 mins followed by HDAC-Glo substrate addition measured after 30 to 40 mins by […] relative to control. The method in brief: as §2
In assay [8] the target is Histone deacetylase 3 (Homo sapiens) (UniProt O15379). Briefly: Inhibition of HDAC3 in human HeLa-S3 cell lysates assessed as remaining activity at 4 x 10^-5 M preincubated for 15 mins followed by HDAC-Glo substrate addition measured after 30 to 40 mins by […] relative to control. The method in brief:
(§3)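 Antibody-capture (ELISA-type) assay: HDAC antibody coated in carbonate/bicarbonate buffer pH 9.4, wells blocked with 5% milk in TBST. HeLa-S3 lysate added at 1 mg/mL for HDAC3, 1 h at 4 °C, then washed. Inhibitor in DMSO preincubated 15 min at RT in HDAC-Glo buffer. HDAC-Glo reagent added, luminescence read after 30-40 min. Concentrations are final. Background = no-antibody well; activity given as % of DMSO control.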

Another assay addresses Histone deacetylase. Kind of assay: Inhibition of HDAC in human HeLa-S3 cell lysates preincubated for 15 mins followed by HDAC-Glo substrate addition measured after 35 mins by fluorimetric method. Type of assay: protein assay.
Assay [9] addresses Histone deacetylase 1 (Homo sapiens) (UniProt Q13547). Briefly: Inhibition of HDAC1 in human HeLa-S3 cell lysates assessed as remaining activity at 1 x 10^-5 M preincubated for 15 mins followed by HDAC-Glo substrate addition measured after 30 to 40 mins by fluorimetric method relative to control. The method in brief:
as §1

Assay [10] has as its target Histone deacetylase 3 (Homo sapiens) (UniProt O15379). Briefly: Inhibition of HDAC3 in human HeLa-S3 cell lysates assessed as remaining activity at 1 x 10^-5 M preincubated for 15 mins followed by HDAC-Glo substrate addition measured after 30 to 40 mins by […] relative to control. In outline:
as §3

Assay [11] concerns the target Histone deacetylase 2 (Homo sapiens) (UniProt Q92769). Kind of assay: Inhibition of HDAC2 in human HeLa-S3 cell lysates assessed as remaining activity at 1.6 x 10^-4 M preincubated for 15 mins followed by HDAC-Glo substrate addition measured after 30 to 40 mins by […] relative to control. In outline: as §2
Assay [12] relates to U-937. Briefly: Cytotoxicity against human U937 cells assessed as decrease in cell viability after 44 hrs by MTT assay. Type of assay: functional, cell-based. The settings on record: Homo sapiens, U-937, 44 h.
Assay [13] deals with T1, Histone deacetylase (Homo sapiens). Briefly: Inhibition of HDAC in human HeLa-S3 cell lysates assessed as residual activity at 2.5 x 10^-5 M preincubated for 15 mins followed by HDAC-Glo substrate addition measured after 35 mins by […] relative to control. The class given is protein assay.
Assay [14] concerns the target Histone deacetylase 3 (Homo sapiens) (UniProt O15379). Briefly: Inhibition of HDAC3 in human HeLa-S3 cell lysates assessed as remaining activity at 1.6 x 10^-4 M preincubated for 15 mins followed by HDAC-Glo substrate addition measured after 30 to 40 mins by […] relative to control. In outline:
as §3

Assay [15] deals with U-937. Briefly: Cytotoxicity against human U937 cells assessed as cell viability at 2 x 10^-6 M after 44 hrs by MTT assay relative to control. The class given is functional. To be noted: U-937, 44 h, read-out: Activity.
For assay [16], the target named is Histone deacetylase 1 (Homo sapiens) (UniProt Q13547). Kind of assay: Inhibition of HDAC1 in human HeLa-S3 cell lysates assessed as remaining activity at 2 x 10^-5 M preincubated for 15 mins followed by HDAC-Glo substrate addition measured after 30 to 40 mins by […] relative to control. In outline: as §1
Assay [17] concerns the target Histone deacetylase 3 (Homo sapiens) (UniProt O15379). Briefly: Inhibition of HDAC3 in human HeLa-S3 cell lysates assessed as remaining activity at 8 x 10^-5 M preincubated for 15 mins followed by HDAC-Glo substrate addition measured after 30 to 40 mins by […] relative to control. The method in brief:
as §3

The target of assay [18] is Histone deacetylase 2 (Homo sapiens) (UniProt Q92769). Briefly: Inhibition of HDAC2 in human HeLa-S3 cell lysates assessed as remaining activity at 4 x 10^-5 M preincubated for 15 mins followed by HDAC-Glo substrate addition measured after 30 to 40 mins by […] relative to control. In outline:
as §2

For assay [19], the target named is Histone deacetylase 1 (Homo sapiens) (UniProt Q13547). Kind of assay: Inhibition of HDAC1 in human HeLa-S3 cell lysates assessed as remaining activity at 1.6 x 10^-4 M preincubated for 15 mins followed by HDAC-Glo substrate addition measured after 30 to 40 mins by […] relative to control. The method in brief: as §1
Assay [20] addresses Histone deacetylase 3 (Homo sapiens) (UniProt O15379). Kind of assay: Inhibition of HDAC3 in human HeLa-S3 cell lysates assessed as remaining activity at 2 x 10^-5 M preincubated for 15 mins followed by HDAC-Glo substrate addition measured after 30 to 40 mins by […] relative to control. In outline: as §3

Chain of Histone deacetylase 2 (Homo sapiens) (Q92769 whole entry, canonical isoform): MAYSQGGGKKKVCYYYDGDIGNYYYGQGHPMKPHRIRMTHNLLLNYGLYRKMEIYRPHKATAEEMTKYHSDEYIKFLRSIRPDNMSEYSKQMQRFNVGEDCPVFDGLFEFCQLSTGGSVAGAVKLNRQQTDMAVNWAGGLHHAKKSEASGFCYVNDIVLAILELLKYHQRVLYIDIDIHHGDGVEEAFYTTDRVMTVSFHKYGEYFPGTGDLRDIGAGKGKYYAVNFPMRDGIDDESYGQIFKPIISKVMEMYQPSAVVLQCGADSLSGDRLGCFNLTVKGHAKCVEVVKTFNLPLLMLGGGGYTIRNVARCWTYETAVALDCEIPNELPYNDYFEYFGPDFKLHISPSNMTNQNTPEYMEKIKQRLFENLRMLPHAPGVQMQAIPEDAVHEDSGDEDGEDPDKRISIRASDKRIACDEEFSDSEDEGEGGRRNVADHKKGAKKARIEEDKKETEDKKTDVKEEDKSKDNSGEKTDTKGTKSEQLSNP
Chain of Histone deacetylase 3 (Homo sapiens) (O15379 whole entry): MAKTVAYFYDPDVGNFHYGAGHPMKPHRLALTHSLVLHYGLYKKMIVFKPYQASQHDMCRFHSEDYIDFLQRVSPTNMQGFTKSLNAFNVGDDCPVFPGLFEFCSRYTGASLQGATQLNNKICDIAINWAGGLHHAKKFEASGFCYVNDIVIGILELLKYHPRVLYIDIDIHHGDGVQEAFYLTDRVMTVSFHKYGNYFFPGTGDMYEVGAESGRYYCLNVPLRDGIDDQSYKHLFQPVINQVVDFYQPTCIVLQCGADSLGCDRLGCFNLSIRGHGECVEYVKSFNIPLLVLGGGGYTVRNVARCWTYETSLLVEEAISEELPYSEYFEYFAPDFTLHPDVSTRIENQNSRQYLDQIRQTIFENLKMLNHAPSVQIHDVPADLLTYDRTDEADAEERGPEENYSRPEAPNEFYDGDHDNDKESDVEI

The term IC50 denotes the concentration that gives 50% inhibition. Usually EC50 stands for the concentration that produces a half-maximal response. For `O=C(CCC(CCCC(=O)Nc1ccccc1)Cc1ccccc1)NO` (racemic), the viability at 16 µM with U-937 [1] turned out to be 69%. Moreover, the Activity in [2] came to 44%; in assay [4], 27%; in assay [5], 19%; in assay [6] it was 60%; in assay [7], 27%; in [8], 55%. Moreover, the Activity amounted to 75% in [9]; 87% in assay [10]; 20% in assay [11]; 74% in [13]; 19% in [14]; 58% in assay [16]. The Activity in assay [17] stood at 33%; in assay [18], 47%; in [19] it was 16%; in assay [20], 63%. The viability at 32 µM in the assay with U-937 [3] was 49%. This compound also yielded an IC50 on Histone deacetylase of 62 µM. In addition, the EC50 in the assay with U-937 [12] came out at 28 µM. Also, the viability at 2 µM with U-937 [15] amounted to 80%.

On to `CCCCCCC(CCCC(=O)Nc1ccccc1)CCC(=O)NO` (configuration not stated), for which the viability at 16 µM in the assay on U-937 [1] amounted to 37%. The Activity in assay [2] was determined as 46%; in [4] it was 26%; in [5], 21%; in assay [6] it was 73%; in assay [7] it was 31%; in [8] it was 42%. Besides, the Activity is 83% in [9]; 88% in [10]; 16% in assay [11]; 73% in assay [13]; 5% in assay [14]; 67% in [16]. The Activity in assay [17] was found to be 25%; in assay [18] it was 46%; in assay [19], 13%; in [20], 56%. Further, the viability at 32 µM in the assay with U-937 [3] amounted to 28%. Besides, the IC50 against Histone deacetylase amounted to 60 µM. Moreover, the EC50 in the assay with U-937 [12] turned out to be 16 µM. Further, the viability at 2 µM in the assay with U-937 [15] is 106%.

Take `O=C(CC[C@H](CCCC(=O)Nc1ccccc1)Cc1ccccc1)NO`: the Activity came to 50% in assay [2]; 32% in assay [4]; 74% in assay [6]; 37% in [7]; 48% in [8]; 84% in assay [9]. The Activity in assay [10] amounted to 76%; in [11] it was 22%; in assay [14], 15%; in [16], 68%; in assay [17], 33%; in assay [18] it was 56%. In addition, the Activity in assay [19] was 17%; in assay [20] it was 67%.

`CCC(CCCC(=O)Nc1ccccc1)CCC(=O)NO` (configuration not stated) came in with an IC50 against Histone deacetylase of 14 µM.
